# S1P4 agonist = S1P4 receptor agonists, primary screen, cell-based; Sphingosine 1-phosphate receptor 4 (Homo sapiens), O95977; S1P4-expressing cell line, agonist reporter assay; activation, % at 4.98 µM; 220,000 tested, 0.35% active; AID 1509, 2009; in the data active = activation above about 11%;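 also: 0% = DMSO vehicle and 100% = reference agonist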
# NPY-Y1 antag = NPY-Y1 receptor antagonists, primary screen, cell-based; Neuropeptide Y receptor type 1 (Homo sapiens), P25929; HEK293-CNG Y1 cells, membrane potential fluorescence; NPY at EC95, then isoproterenol; inhibition, % at 3.6 µM; 200,000 tested, 1% active; AID 1040, 2008;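 active = inhibition above the campaign mean inhibition of all tested compounds plus 3 SD, cut at about 20% in these data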;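 also: 0% = DMSO wells given NPY plus isoproterenol and 100% = isoproterenol alone without NPY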
# Target sequence (P25929 whole entry, looked up): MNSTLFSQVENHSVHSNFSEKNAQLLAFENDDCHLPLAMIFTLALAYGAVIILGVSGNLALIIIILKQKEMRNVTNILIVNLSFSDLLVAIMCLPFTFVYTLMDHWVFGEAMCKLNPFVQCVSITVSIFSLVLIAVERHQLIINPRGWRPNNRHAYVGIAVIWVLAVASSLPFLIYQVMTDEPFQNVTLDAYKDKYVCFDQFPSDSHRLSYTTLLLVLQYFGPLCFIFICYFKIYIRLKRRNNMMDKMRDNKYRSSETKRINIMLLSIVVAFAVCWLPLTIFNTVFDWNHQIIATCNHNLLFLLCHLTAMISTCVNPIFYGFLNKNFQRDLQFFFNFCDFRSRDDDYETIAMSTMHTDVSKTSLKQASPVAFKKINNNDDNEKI
#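 Material: HEK293 Y1/CNG channel cell line; also added: NPY (25 nM), isoproterenol (1 µM), Ro 20-1724 (25 µM); doses: one concentration, 3.6 µM, in 0.4% DMSO; schedule: compound incubation 1 h at room temperature, readout 45 min post-stimulation; technique: membrane potential fluorescence; measure: fluorescence ratio normalized to % inhibition between controls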
# NPY-Y2 PAM-ag = NPY-Y2 potentiators or agonists, primary screen, cell-based; Neuropeptide Y receptor type 2 (Homo sapiens), P49146; cells expressing NPY-Y2, potentiator/agonist read-out; activation, % at 3.6 µM; 220,000 tested, 0.45% active; AID 1359, 2008; in the data active = activation above about 27%;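 also: cells stimulated with NPY near EC25 plus isoproterenol at EC100; 0% = vehicle plus submaximal agonist and 100% = vehicle plus saturating agonist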
# NPY-Y1 PAM-ag = NPY-Y1 receptor potentiators or agonists, primary screen, cell-based; Neuropeptide Y receptor type 1 (Homo sapiens), P25929; NPY-Y1 expressing cells, potentiator/agonist activation; activation, % at 3.6 µM; 220,000 tested, 0.37% active; AID 1304, 2008; in the data active = activation above about 33%, passing the limit was not always enough;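 also: cells stimulated with NPY at EC10 then isoproterenol at EC100; 0% = low agonist plus stimulus and 100% = saturating agonist plus stimulus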
# S1P4 antagonist = S1P4 receptor antagonists, primary screen, cell-based | inhibition, % at 4.98 µM | S1P4-expressing cells, antagonist mode, reporter read-out | 220,000 tested, 0.26% active | AID 1510, 2009; in the data active = inhibition above about 29%;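 also: 0% = wells stimulated with agonist and 100% = vehicle wells without agonist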
# NPY Y2 blocker = NPY-Y2 receptor antagonists, primary screen, cell-based; Neuropeptide Y receptor type 2 (Homo sapiens), P49146; NPY-Y2 expressing cells, antagonist mode; inhibition, % at 2.7 µM; 140,000 tested, 0.99% active; AID 793, 2007; in the data active = inhibition above about 17%;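 also: 0% = vehicle with agonist challenge and 100% = reference antagonist with challenge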
# Starred values were filed as active, the others as inactive; x = no result given. The list is not random: actives were taken first. Their share in the collection is about 2.4%.
SMILES,S1P4 agonist,NPY-Y1 antag,NPY-Y2 PAM-ag,NPY-Y1 PAM-ag,S1P4 antagonist,NPY Y2 blocker
N#Cc1c(-c2ccccc2Cl)cc(-c2ccccc2)nc1Br,1,18,-29,-35,-1,11
CC(C)CCNC(=O)C(c1ccco1)N(Cc1cccs1)C(=O)Cn1nnc2ccccc21 (centres undefined),-3,24*,-19,-26,-10,14
COC(=O)CN1C(=S)N(Cc2ccccc2)C(=O)C1CC(=O)Nc1ccc(Br)cc1 (centres undefined),0,-12,35*,44*,8,-7
Cc1ccc(-c2csc3nc4c5ccccc5c(NCCCN5CCOCC5)nn4c(=O)c23)cc1,0,-6,7,-5,-5,x
CC(C)C(=O)N1CCN(c2ccc(NC(=O)c3ccc([N+](=O)[O-])o3)cc2Cl)CC1,-3,1,-31,-14,47*,x
COC(=O)COc1ccc(/C=N/NC(=O)c2ccc(N(Cc3ccccc3)S(C)(=O)=O)cc2)cc1,0,2,31*,61*,10,0
CCCCCCCCCCn1c2c(c(=N)c3c1CCC3)CCC2,0,92*,-77,-88,-4,51*
Cc1ccc(-c2cn(S(=O)(=O)c3cccc4nsnc34)nc2N)cc1,-1,-2,-17,-5,-1,5
COc1ccc(Br)cc1CN1CCCCCCC1,3,22*,-25,-31,-1,21*
Clc1cccc(Nc2nc(-c3ccncc3)cs2)c1,2,-18,51*,46*,-5,x
Cc1cccc(OCc2nc(C#N)c(N3CC(C)CC(C)C3)o2)c1 (centres undefined),1,56*,-26,-37,-8,18*
COc1ccc(-c2cc(N)n(S(=O)(=O)c3c(F)c(F)c(F)c(F)c3F)n2)cc1OC,0,87*,-27,-90,26,99*
C/C(=N\Nc1cccc(Cl)c1)c1ccncc1,0,-12,40*,39*,2,x
Cc1ccc2nc(-c3ccc(-c4ccccn4)s3)cn2c1,-1,x,-26,-21,-9,x
CCn1c(SCC(=O)NCc2ccccc2)nc2nc3c(cc2c1=O)CCCC3,0,2,-13,0,-1,x
CCOC(=O)CN1C(=O)CN(c2ccc(C)c(C)c2)C1=O,3,1,11,12,-19,5
COc1ccc(-c2noc(-c3ccccc3C(=O)Nc3cccc(OC)c3)n2)cc1,-2,43*,-14,-80,-12,24*
CC(=O)N1CCc2cc(S(=O)(=O)CCC(=O)NCc3ccco3)ccc21,2,2,4,7,-17,x
CCN(CC(=O)NC(C)C)C(=O)[C@@H](NC(=O)c1ccco1)C(C)C,0,1,8,-8,-22,x
COc1ccc(CC(=O)N2CCN(C(=O)Cc3ccc(OC)cc3)CC2)cc1,-4,3,20,5,-10,3
CCC(C)(C)n1nnnc1C(c1ccc(OC)c(OC)c1)N1CCN(c2ccccc2)CC1 (centres undefined),-1,18,-10,3,2,14
CCC(C)(C(=O)NC1CCCCC1)N(Cc1ccco1)C(=O)c1ccc2c(c1)OCO2 (centres undefined),1,49*,-18,-11,-7,43*
OC(CNCc1ccc2c(c1)OCO2)COc1ccc(F)cc1 (centres undefined),1,x,-28,-17,17,x
Cc1[nH]nc2c1C(c1ccc(N(C)C)cc1)C1=C(CC(C)(C)CC1=O)N2 (centres undefined),2,20*,-22,-2,-21,x
COC(=O)[C@@]1(Cc2ccc(OC)cc2)[C@H]2c3cc(C(=O)N4CCCC4)n(Cc4ccc(C)o4)c3C[C@H]2CN1C(=O)c1ccccc1,1,32*,3,-6,15,23*
SMILES,S1P4 agonist,NPY-Y1 antag,NPY-Y2 PAM-ag,NPY-Y1 PAM-ag,S1P4 antagonist,NPY Y2 blocker
CCOC(=O)Cn1nnc2c(sc3nc4c(c(-c5ccc(Cl)cc5)c32)CCC4)c1=O,-1,19,-14,-23,6,22*
COc1ccc(Cn2c(SCc3ccccc3C)nc3cc(OC)c(OC)cc3c2=N)cc1,1,48*,28,-17,5,44*
COc1cccc(-c2nn3c(-c4cccc(C)c4)nnc3s2)c1,1,5,7,-15,-7,13
Cc1cc(C)cc(NC(=S)NCc2ccc3c(c2)OCO3)c1,0,30*,-52,-78,-10,14
CC[n+]1c(/C=C/N(C)c2ccccc2)oc2ccc(Cl)cc21,-1,5,-4,-8,-2,4
CC(C)CCNCC(O)CON=C1c2ccccc2-c2ccccc21 (centres undefined),-1,2,45*,45*,1,x
CCCNC(=O)c1nnsc1S(=O)c1ccc(Cl)cc1 (centres undefined),-1,-4,7,13,77*,x
COc1ccc(N2CCN(C(=O)CSc3nnc(-c4cc5ccccc5cc4O)n3C)CC2)cc1,0,0,92*,86*,-2,-1
Cc1ccccc1OCC(=O)Nc1ccc2c(c1)Cc1ccccc1-2,1,32*,-12,-29,-5,19*
C=CCc1cccc2cc(C(=O)Nc3ccccc3C(=O)O)c(=O)oc12,0,-3,45*,28,-39,x
CS(=O)(=O)Nc1ccc(C2=NN(C(=O)c3ccco3)C(c3cccc(F)c3)C2)cc1 (centres undefined),-2,-4,11,22,8,x
COc1ccc2c(c1)c(CC(=O)Nc1ccc(C(C)=O)cc1)c(C)n2C(=O)c1ccc(Cl)cc1,-1,-3,-2,-11,-1,0
CC(=O)Nc1ccc(S(=O)(=O)NCCc2ccccn2)cc1,1,0,-7,4,-26,x
CCc1cc(C(=O)N/N=C/c2c(C)[nH]c3ccccc23)cs1,0,-2,10,10,10,0
Cc1ccccc1CSc1nnc(-c2cccs2)n1Cc1ccco1,0,23*,-7,-4,6,24*
O=C(Cn1nc(-c2ccc(N3CCOCC3)c([N+](=O)[O-])c2)c2ccccc2c1=O)N1CCCCC1,1,25*,-35,-14,-13,57*
OC1(c2ccc(F)cc2)CN(c2ccccc2)C2=[N+]1CCS2 (centres undefined),0,5,92*,108*,1,6
CC12CC3CC(C)(C1)CC(CN)(C3)C2,-1,17,34*,37*,-4,16
COc1ccc2c(c1)c(CC(=O)Nc1ccccc1OC)c(C)n2C(=O)c1ccc(Cl)cc1,-1,20*,-13,-27,-13,18*
